Data: ChEMBL document CHEMBL2321676, “Antimalarial and Structural Studies of Pyridine-containing Inhibitors of 1-Deoxyxylulose-5-phosphate Reductoisomerase” (ACS Med Chem Lett, 2013)

Key:
Plasmodium falciparum [1] = experiment: Antimalarial activity against Plasmodium falciparum 3D7 after 3 days by SYBR green I assay; format: functional, organism-based; details: 3D7, 72 h
Plasmodium falciparum [2] = experiment: Antimalarial activity against Plasmodium falciparum Dd2 after 3 days by SYBR green I assay; format: functional, organism-based; details: Dd2, 72 h
WI-38 = experiment: Cytotoxicity against human WI38 cells after 48 hrs by MTS assay; format: cell-based; details: WI-38, 48 h
[3] = Selectivity index, ratio of EC50 for human WI38 cells to EC50 for Plasmodium falciparum; format: toxicity, cell-based, WI-38; details: read-out: Ratio EC50
Plasmodium falciparum [4] = experiment: Ratio of fosmidomycin Ki to compound Ki for Plasmodium falciparum recombinant DXR
[5] = Inhibition of Escherichia coli recombinant DXR using DXP as substrate preincubated for 5 mins
[6] = Inhibition of Plasmodium falciparum recombinant DXR using DXP as substrate preincubated for 5 mins
Summary of the method: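 Recombinant P. falciparum DXR. Inhibition is expressed as Ki.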

[7] = Half life in plasma (unknown origin); format: ADME, cell-free; details: unidentified

half-life [7] | Structure (SMILES) | EC50 (Plasmodium falciparum [1]) | EC50 (Plasmodium falciparum [2]) | EC50 (WI-38) | selectivity ratio [3] | Ratio Ki (Plasmodium falciparum [4]) | Ki [5] | Ki [6]
 | CC(=O)N(O)CCC(c1ccccc1)P(=O)(O)O (stereo unspecified) | 3500 nM | 1700 nM |  |  |  |  | 
 | CC(=O)N(O)CCC(c1cccnc1)P(=O)(O)O (stereo unspecified) | 440 nM | 310 nM | > 300000 nM | > 1700 | 11 | 42 nM | 1.9 nM
 | CCN(CC)CCCC(C)Nc1ccnc2cc(Cl)ccc12 (stereo unspecified) [CHLOROQUINE] | 21 nM | 120 nM |  |  |  |  | 
 | O=CN(O)CCC(c1cccnc1)P(=O)(O)O (stereo unspecified) | 340 nM | 180 nM | > 300000 nM | > 1700 |  | 87 nM | 13 nM
 | O=CN(O)CCC(c1ccncc1)P(=O)(O)O (stereo unspecified) | 180 nM | 170 nM | > 300000 nM | > 1700 | 2.4 | 35 nM | 8.9 nM
1 h | O=CN(O)CCCP(=O)(O)O [FOSMIDOMYCIN] | 1170 nM | 440 nM |  |  |  |  | 
 | O=CN(O)CCC(c1ccccc1)P(=O)(O)O (stereo unspecified) |  |  |  |  |  | 1500 nM | 480 nM
 | CC(=O)N(O)CCC(c1ccncc1)P(=O)(O)O (stereo unspecified) | 630 nM | 460 nM | > 300000 nM | > 1700 | 1.6 | 82 nM | 13 nM
